Measurements: ChEMBL document CHEMBL1157912, “Impact of nature and length of linker incorporated in agonists on toll-like receptor 9-mediated immune responses” (J Med Chem, 2010)

Columns and labels:
[1] = target: T1, Toll-like receptor 9 (Mus musculus) (UniProt Q9EQU3); experiment: Activation of mouse TLR9 expressed in HEK293 cells assessed as induction of NF-kappaB activity after 18 hrs by SEAP assay; format: cell-based
T1 sequence (whole entry): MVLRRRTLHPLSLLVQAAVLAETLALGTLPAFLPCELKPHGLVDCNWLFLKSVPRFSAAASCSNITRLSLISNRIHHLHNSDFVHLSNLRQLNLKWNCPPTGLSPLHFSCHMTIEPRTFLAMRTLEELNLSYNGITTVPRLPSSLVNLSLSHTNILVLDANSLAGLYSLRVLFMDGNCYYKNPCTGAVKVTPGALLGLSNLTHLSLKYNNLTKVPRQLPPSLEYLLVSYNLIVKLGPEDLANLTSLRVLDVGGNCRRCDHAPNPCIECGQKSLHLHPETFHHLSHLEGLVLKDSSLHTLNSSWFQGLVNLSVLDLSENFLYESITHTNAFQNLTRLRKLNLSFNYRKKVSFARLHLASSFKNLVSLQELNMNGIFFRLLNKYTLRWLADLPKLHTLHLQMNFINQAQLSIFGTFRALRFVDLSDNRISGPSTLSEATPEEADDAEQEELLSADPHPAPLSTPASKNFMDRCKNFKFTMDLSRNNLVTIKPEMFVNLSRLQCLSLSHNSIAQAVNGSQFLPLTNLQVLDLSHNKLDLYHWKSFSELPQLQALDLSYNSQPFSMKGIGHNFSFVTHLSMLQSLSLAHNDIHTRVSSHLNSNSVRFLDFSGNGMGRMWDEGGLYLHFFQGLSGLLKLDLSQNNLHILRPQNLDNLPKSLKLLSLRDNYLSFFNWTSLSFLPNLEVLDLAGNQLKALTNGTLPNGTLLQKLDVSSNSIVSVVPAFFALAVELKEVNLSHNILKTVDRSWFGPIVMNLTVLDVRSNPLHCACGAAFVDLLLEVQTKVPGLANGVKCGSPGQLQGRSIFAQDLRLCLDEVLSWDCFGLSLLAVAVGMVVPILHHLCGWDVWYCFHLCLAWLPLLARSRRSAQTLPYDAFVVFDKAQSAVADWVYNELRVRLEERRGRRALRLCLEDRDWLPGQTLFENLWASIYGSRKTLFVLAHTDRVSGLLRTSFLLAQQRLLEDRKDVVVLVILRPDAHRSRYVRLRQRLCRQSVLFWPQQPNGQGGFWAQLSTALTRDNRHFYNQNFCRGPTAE
Summary of the method: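 HEK293 cells stably expressing mouse TLR9 were grown in DMEM with 10% heat-inactivated FBS. At 80% confluence they were transiently transfected with a SEAP reporter plasmid (100 ng/well, lipofectamine) for 6 h. Medium was then replaced and agonists were added for 18 h. Supernatant SEAP was read with QuantiBlue substrate at 620-645 nm. Results are expressed as fold NF-κB activity over PBS control.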

[2] = target: T1, Toll-like receptor 9 (Mus musculus); experiment: Induction of TLR9-mediated IL12 production in C57BL/6 mouse spleen cells after 24 hrs by ELISA; format: cell-based
Summary of the method: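 C57BL/6 mouse spleen cells were cultured with agonists at 0.1, 0.3, 1, 3 and 10 μg/mL for 24 h. Secreted IL-12 and IL-6 in the supernatants were measured by ELISA. Values are averages of triplicate wells from one representative of at least two independent experiments.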

[3] = target: T2, Toll-like receptor 9 (Homo sapiens) (UniProt Q9NR96); experiment: Induction of TLR9-mediated immune stimulation in human PBMC assessed as IL2R production at 10 ug/ml after 24 hrs by luminex multiplex assay (RVb = 0.02 +/- 0.01 ng/ml)
T2 sequence (whole entry): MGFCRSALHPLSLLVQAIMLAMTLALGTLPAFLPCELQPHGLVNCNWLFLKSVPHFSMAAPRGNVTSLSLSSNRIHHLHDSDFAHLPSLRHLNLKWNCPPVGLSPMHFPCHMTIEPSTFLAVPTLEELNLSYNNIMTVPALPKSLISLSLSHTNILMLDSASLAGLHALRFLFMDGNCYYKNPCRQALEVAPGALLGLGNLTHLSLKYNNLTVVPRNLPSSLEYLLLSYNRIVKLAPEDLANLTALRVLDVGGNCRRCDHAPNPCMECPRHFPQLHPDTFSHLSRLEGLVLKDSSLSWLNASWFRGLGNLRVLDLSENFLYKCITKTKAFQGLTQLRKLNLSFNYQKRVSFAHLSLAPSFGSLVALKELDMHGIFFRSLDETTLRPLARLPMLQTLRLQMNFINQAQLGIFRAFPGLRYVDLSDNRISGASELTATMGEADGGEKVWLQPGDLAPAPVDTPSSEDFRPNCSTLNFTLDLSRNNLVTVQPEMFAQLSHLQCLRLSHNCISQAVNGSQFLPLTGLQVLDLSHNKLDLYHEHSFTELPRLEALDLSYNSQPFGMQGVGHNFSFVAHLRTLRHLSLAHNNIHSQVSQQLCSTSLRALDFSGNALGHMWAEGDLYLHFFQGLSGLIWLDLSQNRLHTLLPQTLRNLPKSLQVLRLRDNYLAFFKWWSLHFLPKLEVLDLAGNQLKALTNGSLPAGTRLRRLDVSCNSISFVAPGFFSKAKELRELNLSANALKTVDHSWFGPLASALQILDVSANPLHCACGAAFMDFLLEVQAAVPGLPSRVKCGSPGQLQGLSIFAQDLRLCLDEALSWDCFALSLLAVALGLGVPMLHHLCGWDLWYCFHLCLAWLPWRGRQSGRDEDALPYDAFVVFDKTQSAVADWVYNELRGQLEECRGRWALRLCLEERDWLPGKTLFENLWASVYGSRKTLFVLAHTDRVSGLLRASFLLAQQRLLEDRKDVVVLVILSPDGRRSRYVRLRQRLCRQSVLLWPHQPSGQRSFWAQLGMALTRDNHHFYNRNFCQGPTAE

[4] = target: T2, Toll-like receptor 9 (Homo sapiens); experiment: Induction of TLR9-mediated immune stimulation in human PBMC assessed as IL6 production at 2 ug/ml after 24 hrs by luminex multiplex assay (RVb = 0.01 ng/ml)
[5] = target: T2, Toll-like receptor 9 (Homo sapiens); experiment: Induction of TLR9-mediated immune stimulation in human PBMC assessed as IL12 production at 2 ug/ml after 24 hrs by luminex multiplex assay (RVb = 0.00 ng/ml)
[6] = target: T2, Toll-like receptor 9 (Homo sapiens); experiment: Induction of TLR9-mediated immune stimulation in human PBMC assessed as MIP1alpha production at 2 ug/ml after 24 hrs by luminex multiplex assay (RVb = 0.01 ng/ml)
[7] = target: T2, Toll-like receptor 9 (Homo sapiens); experiment: Induction of TLR9-mediated immune stimulation in human PBMC assessed as MIP1beta production at 10 ug/ml after 24 hrs by luminex multiplex assay (RVb = 0.03 +/- 0.02 ng/ml)
[8] = target: T2, Toll-like receptor 9 (Homo sapiens); experiment: Induction of TLR9-mediated immune stimulation in human PBMC assessed as RANTES production at 2 ug/ml after 24 hrs by luminex multiplex assay (RVb = 0.05 +/- 0.04 ng/ml)
[9] = target: T2, Toll-like receptor 9 (Homo sapiens); experiment: Induction of TLR9-mediated immune stimulation in human PBMC assessed as RANTES production at 10 ug/ml after 24 hrs by luminex multiplex assay (RVb = 0.05 +/- 0.04 ng/ml)

| Activity [1] | Activity [2] | Activity [3] | Activity [4] | Activity [5] | Activity [6] | Activity [7] | Activity [8] | Activity [9] | Compound |
| --- | --- | --- | --- | --- | --- | --- | --- | --- | --- |
| Dose-dependent effect | Dose-dependent effect | 0.12 ng/mL | 0.54 ng/mL | 0.16 ng/mL | 0.16 ng/mL | 1.76 ng/mL | 0.69 ng/mL | 0.98 ng/mL | Cc1cn([C@H]2C[C@H](OCC[C@H](O)COP(=O)(S)O[C@H]3C[C@H](n4cc(C)c(=O)[nH]c4=O)O[C@@H]3COP(=O)(S)O[C@H]3[C@@H](O)[C@H](n4ccc(N)nc4=O)O[C@@H]3COP(=O)(S)O[C@H]3C[C@H](n4cc(C)c(=O)[nH]c4=O)O[C@@H]3COP(=O)(S)O[C@H]3C[C@H](n4cc(C)c(=O)[nH]c4=O)O[C@@H]3COP(=O)(S)O[C@H]3C[C@H](n4ccc5c(=O)[nH]c(N)nc54)O[C@@H]3COP(=O)(S)O[C@H]3[C@@H](O)[C@H](n4ccc(N)nc4=O)O[C@@H]3COP(=O)(S)O[C@H]3C[C@H](n4cc(C)c(=O)[nH]c4=O)O[C@@H]3COP(=O)(S)O[C@H]3[C@@H](O)[C@H](n4cnc5c(=O)[nH]c(N)nc54)O[C@@H]3COP(=O)(S)O[C@H]3C[C@H](n4cc(C)c(=O)[nH]c4=O)O[C@@H]3COP(=O)(S)O[C@H]3[C@@H](O)[C@H](n4ccc(N)nc4=O)O[C@@H]3COP(=O)(S)O[C@H]3C[C@H](n4cc(C)c(=O)[nH]c4=O)O[C@@H]3CO)[C@@H](COP(=O)(S)O[C@H]3[C@@H](O)[C@H](n4ccc(N)nc4=O)O[C@@H]3COP(=O)(S)O[C@H]3C[C@H](n4cc(C)c(=O)[nH]c4=O)O[C@@H]3COP(=O)(S)O[C@H]3C[C@H](n4cc(C)c(=O)[nH]c4=O)O[C@@H]3COP(=O)(S)O[C@H]3C[C@H](n4ccc5c(=O)[nH]c(N)nc54)O[C@@H]3COP(=O)(S)O[C@H]3[C@@H](O)[C@H](n4ccc(N)nc4=O)O[C@@H]3COP(=O)(S)O[C@H]3C[C@H](n4cc(C)c(=O)[nH]c4=O)O[C@@H]3COP(=O)(S)O[C@H]3[C@@H](O)[C@H](n4cnc5c(=O)[nH]c(N)nc54)O[C@@H]3COP(=O)(S)O[C@H]3C[C@H](n4cc(C)c(=O)[nH]c4=O)O[C@@H]3COP(=O)(S)O[C@H]3[C@@H](O)[C@H](n4ccc(N)nc4=O)O[C@@H]3COP(=O)(S)O[C@H]3C[C@H](n4cc(C)c(=O)[nH]c4=O)O[C@@H]3CO)O2)c(=O)[nH]c1=O (stereo partly drawn) |
| Dose-dependent effect | Dose-dependent effect | 0.17 ng/mL | 0.14 ng/mL | 0.11 ng/mL | 0.04 ng/mL | 0.96 ng/mL | 0.7 ng/mL | 1.09 ng/mL | Cc1cn([C@H]2C[C@H](OCCOCCOCCOCCOP(=O)(S)O[C@H]3C[C@H](n4cc(C)c(=O)[nH]c4=O)O[C@@H]3COP(=O)(S)O[C@H]3[C@@H](O)[C@H](n4ccc(N)nc4=O)O[C@@H]3COP(=O)(S)O[C@H]3C[C@H](n4cc(C)c(=O)[nH]c4=O)O[C@@H]3COP(=O)(S)O[C@H]3C[C@H](n4cc(C)c(=O)[nH]c4=O)O[C@@H]3COP(=O)(S)O[C@H]3C[C@H](n4ccc5c(=O)[nH]c(N)nc54)O[C@@H]3COP(=O)(S)O[C@H]3[C@@H](O)[C@H](n4ccc(N)nc4=O)O[C@@H]3COP(=O)(S)O[C@H]3C[C@H](n4cc(C)c(=O)[nH]c4=O)O[C@@H]3COP(=O)(S)O[C@H]3[C@@H](O)[C@H](n4cnc5c(=O)[nH]c(N)nc54)O[C@@H]3COP(=O)(S)O[C@H]3C[C@H](n4cc(C)c(=O)[nH]c4=O)O[C@@H]3COP(=O)(S)O[C@H]3[C@@H](O)[C@H](n4ccc(N)nc4=O)O[C@@H]3COP(=O)(S)O[C@H]3C[C@H](n4cc(C)c(=O)[nH]c4=O)O[C@@H]3CO)[C@@H](COP(=O)(S)O[C@H]3[C@@H](O)[C@H](n4ccc(N)nc4=O)O[C@@H]3COP(=O)(S)O[C@H]3C[C@H](n4cc(C)c(=O)[nH]c4=O)O[C@@H]3COP(=O)(S)O[C@H]3C[C@H](n4cc(C)c(=O)[nH]c4=O)O[C@@H]3COP(=O)(S)O[C@H]3C[C@H](n4ccc5c(=O)[nH]c(N)nc54)O[C@@H]3COP(=O)(S)O[C@H]3[C@@H](O)[C@H](n4ccc(N)nc4=O)O[C@@H]3COP(=O)(S)O[C@H]3C[C@H](n4cc(C)c(=O)[nH]c4=O)O[C@@H]3COP(=O)(S)O[C@H]3[C@@H](O)[C@H](n4cnc5c(=O)[nH]c(N)nc54)O[C@@H]3COP(=O)(S)O[C@H]3C[C@H](n4cc(C)c(=O)[nH]c4=O)O[C@@H]3COP(=O)(S)O[C@H]3[C@@H](O)[C@H](n4ccc(N)nc4=O)O[C@@H]3COP(=O)(S)O[C@H]3C[C@H](n4cc(C)c(=O)[nH]c4=O)O[C@@H]3CO)O2)c(=O)[nH]c1=O (stereo partly drawn) |
